Ae data for 2 compounds are collected here from ChEMBL document CHEMBL3526119, “Effect of the CYP2C8 genotype on the pharmacokinetics and pharmacodynamics of repaglinide” (Drug Metab Dispos, 2011).

Common to all, as to type: ADME, organism-based
Details in all cases: in vivo

The subject of data set [1] is Homo sapiens. As to the kind of experiment: Drug excretion in healthy white human with SLCO1B1 521TT/CYP2C8*1/*1 combined genotype treated with 2 mg, po repaglinide. The procedure, abridged: (§1)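 Urine was collected before a single 2 mg oral dose and over 0–4, 4–8, 8–12, 12–16 and 16–24 h. Metabolites M1 and M4 were measured by LC-MS/MS. With no reference standards, amounts were expressed in arbitrary units as the peak area ratio to diclofenac internal standard. Ae0-24h is the sum of amounts over the collection periods.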

The subject of data set [2] is Homo sapiens. Kind of data set: Drug excretion in healthy white human with SLCO1B1 521CC/CYP2C8*1/*3 combined genotype treated with 2 mg, po repaglinide. The procedure, abridged: as §1
Data set [3] can be described thus: Drug excretion in healthy white human urine with CYP2C8*3/*3 genotype at 2 mg, po up to 24 hrs. The procedure, abridged: as §1
Data set [4] concerns Homo sapiens. As to the kind of experiment: Drug excretion in healthy white human with SLCO1B1 521TC/CYP2C8*3/*3 combined genotype treated with 2 mg, po repaglinide. The procedure, abridged:
as §1

Data set [5] deals with Homo sapiens. As to the kind of experiment: Drug excretion in healthy white human with SLCO1B1 521TC/CYP2C8*1/*1 combined genotype treated with 2 mg, po repaglinide. The procedure, abridged: as §1
Data set [6] in a line: Drug excretion in healthy white human urine with CYP2C8*1/*1 genotype at 2 mg, po up to 24 hrs. The procedure, abridged: as §1
The test system of data set [7] is Homo sapiens. As to the kind of experiment: Drug excretion in healthy white human with SLCO1B1 521CC/CYP2C8*3/*3 combined genotype treated with 2 mg, po repaglinide. The procedure, abridged:
as §1

Data set [8] concerns Homo sapiens. Kind of data set: Drug excretion in healthy white human with SLCO1B1 521TT/CYP2C8*3/*3 combined genotype treated with 2 mg, po repaglinide. The procedure, abridged: as §1
In data set [9] the test system is Homo sapiens. As to the kind of experiment: Drug excretion in healthy white human with SLCO1B1 521TT/CYP2C8*1/*3 combined genotype treated with 2 mg, po repaglinide. The procedure, abridged:
as §1

For data set [10], the system named is Homo sapiens. As to the kind of experiment: Drug excretion in healthy white human with SLCO1B1 521TC/CYP2C8*1/*3 combined genotype treated with 2 mg, po repaglinide. The procedure, abridged: as §1
For data set [11], the system named is Homo sapiens. Kind of data set: Drug excretion in healthy white human urine at 2 mg, po up to 24 hrs. The procedure, abridged:
as §1

The nature of data set [12]: Drug excretion in healthy white human urine with CYP2C8*1/*3 genotype at 2 mg, po up to 24 hrs. The procedure, abridged: as §1

As to `CCOc1cc(CC(=O)N[C@@H](CC(C)C)c2ccccc2N2CCCC(O)C2)ccc1C(=O)O` (some centres undefined), the Ae in data set [1] is recorded as 181.7 a.u; in [2], 155.1 a.u; in [3], 336.7 a.u; in data set [4], 471.7 a.u; in data set [5], 191.7 a.u; in data set [6], 184.2 a.u. Besides, the Ae in data set [7] turned out to be 268.6 a.u; in data set [8], 79.4 a.u; in [9] it was 226.4 a.u; in data set [10], 197.8 a.u; in [11], 217.8 a.u; in [12], 212.4 a.u.
For `CCOc1cc(CC(=O)N[C@@H](CC(C)C)c2ccccc2N)ccc1C(=O)O`, the Ae in [1] is listed as 57 a.u; in data set [2], 41.4 a.u; in [3], 53.3 a.u; in data set [4] it was 52.8 a.u; in data set [5], 39.9 a.u; in data set [6], 52.8 a.u. Moreover, the Ae in data set [7] came out at 29.1 a.u; in data set [8], 53.1 a.u; in data set [9], 47.5 a.u; in [10], 33.3 a.u; in [11], 48.3 a.u; in data set [12] it was 42.6 a.u.
